Screening data as filed in PubChem.
APP 5'UTR act: APP 5'UTR luciferase reporter activation | activation, % at 2 µM | 190,000 tested, 1% active | SH-SY5Y APP 5'UTR luciferase reporter, luminescence; zero percent = DMSO vehicle wells;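 active means activation above a set limit, based on mean plus 3 SD of controls, cut at about 140% in these data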
STAT3 activator: activators of IL-6 induced STAT3 signaling. 190,000 tested, 0.91% active. activation (% of control), % at 5.6 µM. AID 871. U3A cells, IL-6 STAT3-luciferase reporter, luminescence; 100% = signal with IL-6 EC80 alone;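 active means activation above the screen-wide mean of compound activation plus 3 SD, cut at about 130% in these data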
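Material: STAT3-luciferase reporter U3A cells. Controls: IL-6-treated wells, 100% activation. Read-out: % activation versus median of IL-6-stimulated wells. Probe or stimulus: IL-6 stimulus at 33 ng/mL final. Timing: compound 1 h, then IL-6 6 h at 37 °C. Signal: reporter luminescence signal.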
STAT1 blocker: STAT1 signaling inhibition. inhibition, % at 5.5 µM. AID 920. NIH 3T3 STAT1-luciferase reporter, IFN-gamma, luminescence. 200,000 tested, 0.35% active;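 active means inhibition above a set limit, the mean inhibition across all tested compounds plus 3 SD, cut at about 34% in these data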
NF-kB expr up: NF-kB expression increase, human neuronal cells; NF-kB reporter expression; active compounds read high; fold change at 12.5 µM; 190,000 tested, 1.6% active; AID 1239; in the data active means fold change above about 3.3
STAT1 activator: activators of IFN-gamma induced STAT1 signaling; NIH 3T3 STAT1-luciferase reporter, luminescence; 100% = IFN-gamma alone, no compound; AID 932; 200,000 tested, 2.6% active; activation (% of control), % at 5.5 µM;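 active means activation above the screen-wide mean activation plus 3 SD, cut at about 130% in these data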
STAT3 inh-1: inhibitors of IL-6 induced STAT3 signaling; inhibition, % at 5.5 µM; U3A cells, IL-6 STAT3-luciferase reporter, luminescence; host cell line lacks STAT1; AID 862; 190,000 tested, 0.89% active;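 active means inhibition above the mean inhibition across all screened compounds plus 3 SD, cut at about 44% in these data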
STAT3 inh-2: confirmation of STAT3 signaling inhibitors | shares compounds with STAT3 inh-1 | U3A cells, IL-6 STAT3 luciferase reporter, luminescence; cell line lacks STAT1 | inhibition, % at 5.7 µM | 1,200 tested, 45% active;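 active means inhibition above the hit cutoff computed for the primary STAT3 screen, cut at about 44% in these data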
NFkB inh 2: counter-screen for STAT3 inhibitors: NF-kappaB inhibition | 1,200 tested, 36% active | HEK293T NF-kB luciferase reporter, TNF-alpha induced | shares compounds with STAT3 inh-1 | inhibition, % at 5.7 µM;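 active means inhibition above the mean of solvent-only control wells plus 3 SD, cutoff set per campaign, cut at about 13% in these data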
STAT1 inh STAT3c: counter-screen for STAT3 inhibitors: STAT1 inhibition | shares compounds with STAT3 inh-1 | NIH 3T3 STAT1-luciferase reporter, IFN-gamma induced, luminescence | inhibition, % at 5.7 µM | 1,200 tested, 27% active;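 active means inhibition above the mean plus 3 SD of solvent-only control wells, limit set per screening run, cut at about 16% in these data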
Of the large screens only hits and unclear results are named; the others gave an inactive call (follow-up assays come after a bar, where shown). Shown are actives, neighbours in structure and some others; about 4.9% of the full set was active somewhere.

CC(/C=N/NC(=O)CSc1ccccn1)=C\c1ccc(C(C)C)cc1	none
CCOc1ccc(/C=N/NC(=O)c2cc(-c3cccn3C)n[nH]2)cc1	none
CCOC(=O)Cc1csc(SCC(=O)c2c(N)n(CC(C)C)c(=O)n(C)c2=O)n1	STAT3 inh-1 64.1 | STAT3 inh-2 52.0 | NFkB inh 2 inactive | STAT1 inh STAT3c inactive
Cn1c(=O)cc(OCC(=O)NCc2cccs2)c2ccccc21	none
N#Cc1cnc(Nc2nc3ccccc3o2)nc1-c1ccccc1	none
O=C(CNC(=O)c1ccc(Cl)cc1)OCc1nc2ccccc2s1	none
Cc1ccc2nc(-c3cc(N)cc(N)c3)oc2c1	STAT3 inh-1 43.4 | STAT3 inh-2 inactive | NFkB inh 2 inactive | STAT1 inh STAT3c inactive
CCCN1C(=O)/C(=C\C=C2/Sc3ccccc3N2CC)SC1=S	none
CCCc1n[nH]c2c1/C(=N/O)CC(c1ccccc1)C2 (stereo unspecified)	STAT3 inh-1 45 | STAT3 inh-2 44 | NFkB inh 2 inactive | STAT1 inh STAT3c inactive
Cn1c(=O)c2c(nc(SCC(=O)c3ccccc3F)n2C)n(C)c1=O	none
Cc1cccnc1NC(=S)NC(=O)c1cncc(Br)c1	none
Cc1cc(C(=O)CSc2nc(N)cc(=O)[nH]2)c(C)n1-c1ccc(OC(F)F)cc1	STAT3 inh-1 64 | STAT3 inh-2 74 | NFkB inh 2 19 | STAT1 inh STAT3c 25
O=C(Nc1ccccc1)OCc1cncs1	none
O=C(Nc1ccc(S(=O)(=O)Nc2ccccc2)cc1)c1ccc(CN2CCOCC2)cc1	STAT3 inh-1 84 | STAT3 inh-2 78 | NFkB inh 2 28 | STAT1 inh STAT3c inactive
CNC(=S)NNc1ccccc1[N+](=O)[O-]	none
Nc1nonc1C(=O)N/N=C/c1cccc([N+](=O)[O-])c1	none
CN(C)/C=C/C(=O)c1cnc(-c2ccc(Cl)cc2)s1	NF-kB expr up 3.9, STAT1 activator 133, STAT3 inh-1 43 | STAT3 inh-2 inactive | NFkB inh 2 inactive | STAT1 inh STAT3c inactive
O=C(Nc1ccc(Br)cc1)c1ccc(CSC2=NCCS2)cc1	STAT3 inh-1 56 | STAT3 inh-2 inactive | NFkB inh 2 inactive | STAT1 inh STAT3c inactive
Cc1ccc(-n2c(-c3ccccc3)c[n+]3c2CCc2ccccc2-3)c(C)c1	STAT3 inh-1 66 | STAT3 inh-2 60 | NFkB inh 2 inactive | STAT1 inh STAT3c 25
COc1ccc(CCNC(=O)CC2SC(=NCCc3ccccc3)NC2=O)cc1 (stereo unspecified)	none
COc1cc(C)c(Cl)cc1S(=O)(=O)NCc1ccncc1	STAT3 inh-1 70 | STAT3 inh-2 66 | NFkB inh 2 19 | STAT1 inh STAT3c 21
CCOC(=O)N1CCN(C(=O)CSCC(=O)Nc2nc(-c3ccc(-c4ccccc4)cc3)cs2)CC1	STAT3 inh-1 72 | STAT3 inh-2 73 | NFkB inh 2 15 | STAT1 inh STAT3c inactive
COc1ccc2[nH]c3ccccc3c2c1	none
Cc1ccc(S(=O)(=O)C(C#N)c2nc3ccccc3nc2N2CCN(C)CC2)cc1C (stereo unspecified)	STAT3 inh-1 50.4 | STAT3 inh-2 inactive | NFkB inh 2 inactive | STAT1 inh STAT3c inactive
CC(C)N1CCNCC1	none
Cc1c(C(=O)Nc2ccccc2)csc1-c1ccccc1	APP 5'UTR act 189.3, NF-kB expr up 5.17, STAT1 activator 137.2, STAT3 inh-1 55.4 | STAT3 inh-2 inactive | NFkB inh 2 inactive | STAT1 inh STAT3c inactive
CCOc1ccc(S(=O)(=O)NCc2ccncc2)cc1	STAT3 inh-1 88 | STAT3 inh-2 82 | NFkB inh 2 34 | STAT1 inh STAT3c 24
CCS(=O)(=O)C1=NN2C(=N)/C(=C\c3ccc(SCc4ccco4)o3)C(=O)N=C2S1	none
COc1cc(/C=N/Nc2ccc(C(F)(F)F)cn2)cc(OC)c1O	STAT3 inh-1 48 | STAT3 inh-2 inactive | NFkB inh 2 inactive | STAT1 inh STAT3c inactive
Cc1ccc(S(=O)(=O)NCc2ccncc2)cc1	STAT3 inh-1 68 | STAT3 inh-2 inactive | NFkB inh 2 21 | STAT1 inh STAT3c 25
COC(=O)Cc1[nH]n(-c2nc3ccccc3s2)c(=O)c1C(C)=Nc1ccc(C)cc1	STAT3 inh-1 100 | STAT3 inh-2 68 | NFkB inh 2 64 | STAT1 inh STAT3c inactive
O=C(CSc1nnc(-c2ccccc2)n1Cc1ccco1)NCc1ccc2c(c1)OCO2	none
COCCNC(C(=O)Nc1cc(Cl)cc(Cl)c1)c1ccccc1 (stereo unspecified)	none
CCC(=O)Nc1cc2nn(-c3ccc(OC)cc3)nc2cc1C	APP 5'UTR act 162, STAT1 activator 133, STAT3 inh-1 44 | STAT3 inh-2 inactive | NFkB inh 2 inactive | STAT1 inh STAT3c inactive
O=C(Cn1nc(Cl)nc1Cl)c1cc2ccccc2oc1=O	none
Cc1ccc(C)c(C(=O)COC(=O)c2cccc(N3C(=O)c4c(C)nc5ccccc5c4C3=O)c2)c1	APP 5'UTR act 141, STAT3 inh-1 50 | STAT3 inh-2 45 | NFkB inh 2 29 | STAT1 inh STAT3c 44
Cc1ccc(S(=O)(=O)NCC(=O)OCC(=O)NCc2ccc(F)cc2)cc1	none
CC(C)(C)NC(=O)CN(Cc1ccc(F)cc1)C(=O)Cn1nnc(-c2ccc(F)cc2)n1	none
CNc1ncc(C(=O)c2ccccc2)s1	none
CCCNC(=O)C12CCC(C)(c3nc4cc(C)c(C)cc4nc31)C2(C)C (stereo unspecified)	none
CCOC(=O)C1CCC(CNCc2ccc(Cl)cc2)CC1 (stereo unspecified)	none
O=C(Cc1cccc2ccccc12)N/N=C/c1ccc(Sc2cccc3cccnc23)o1	none
COc1ccc(C(=O)Nc2ccc3oc(Cc4ccc(Cl)cc4)nc3c2)cc1OC	STAT3 inh-1 51.2 | STAT3 inh-2 44.8 | NFkB inh 2 inactive | STAT1 inh STAT3c inactive
Cc1cc2ncc(-c3ccc(Cl)cc3)cn2n1	APP 5'UTR act 188, NF-kB expr up 4.9, STAT1 activator 136
CCCCC(=O)N/N=C/c1ccc(Sc2cccc3cccnc23)o1	NF-kB expr up 4.4
Nc1c(-c2ccccc2)cnn1-c1cccc(C(F)(F)F)c1	STAT1 activator 143
